The test system of assay [1] is BV-2. Kind of assay: Reversal of IFNgamma-induced inflammatory gene expression in mouse single close BV-2 cells assessed as reversal of iNOS expression at 20 uM measured after 24 hrs by qRT-PCR analysis. Type of assay: functional, cell-based. The essentials: (§1)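 BV-2 cells treated 24 h with IFNγ 10 ng/mL with or without compound at 20 μM; iNOS, COX-2 and TNFα mRNA measured by one-step qRT-PCR (100 ng RNA template, 0.4 μM primers, 40 cycles), Cq read each cycle.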
(In general: Real-time PCR tracks product formation cycle by cycle.)

A short description of assay [2]: Reversal of IFNgamma-induced RGS10 silencing in mouse single close BV-2 cells assessed as RGS10 protein level by measuring luminescence signal measured after 24 hrs by Nano-Glo HiBit Lytic detection assay. As to conditions: BV-2, 24 h. A general note: The HiBiT peptide binds its large partner to form an active luciferase.
A short description of assay [3]: Reversal of IFNgamma-induced RGS10 silencing in mouse single close BV-2 cells assessed as IFN response measured after 24 hrs by Nano-Glo HiBit Lytic detection assay relative to control. Also on record: concentration or dose not given beside the values. Type of assay: functional. In short, it runs like this:
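HiBiT-tagged BV-2-RGS10 clone treated with compound at 20 μM plus IFNγ 10 ng/mL for 24 h at 37 °C; viability by GF-AFC fluorescence, then HiBiT lytic luminescence; signal normalized RLU/RFU, expressed as % of IFNγ-alone signal; four independent experiments in triplicate, one-way ANOVA with Dunnett's test.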

Assay [4] concerns BV-2. Put plainly: Reversal of IFNgamma-induced inflammatory gene expression in mouse single close BV-2 cells assessed as reversal of TNFalpha expression at 20 uM measured after 24 hrs by qRT-PCR analysis. Type of assay: functional, cell-based. The essentials:
as §1

A short description of assay [5]: Induction of RGS10 expression in mouse single close BV-2 cells assessed as RGS10 protein level by measuring luminescence signal measured after 24 hrs by Nano-Glo HiBit Lytic detection assay. Type of assay: functional. More on the design: concentration or dose not given beside the values. In short, it runs like this:
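BV-2-RGS10-HiBiT single-clone cells (CRISPR HiBiT tag at RGS10 C-terminus) in phenol red-free DMEM, 10% ultralow IgG FBS; IFNγ 10 ng/mL final plus compound 1–100 μM, 24 h, 37 °C. GF-AFC viability fluorescence (390/505) read first, then Nano-Glo HiBiT lytic luminescence (LgBiT 1:100, substrate 1:50); RLU/RFU expressed as % of IFNγ alone; 4 independent experiments in triplicate.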

Assay [6] in a line: (§2) Reversal of LPS-induced RGS10 silencing in mouse single close BV-2 cells assessed as RGS10 protein level by measuring LPS response measured after 24 hrs by Nano-Glo HiBit Lytic detection assay. Type of assay: functional. More on the design: concentration or dose not given beside the values. The essentials: (§3)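 HiBiT-knock-in BV-2 single clone exposed to LPS at 10 ng/mL final for 24 h at 37 °C in phenol red-free assay medium; RGS10-HiBiT measured by Nano-Glo HiBiT lytic detection (LgBiT 1:100, substrate 1:50), luminescence read after 15 min at room temperature.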

The test system of assay [7] is BV-2. Kind of assay: Reversal of IFNgamma-induced RGS10 silencing in mouse single close BV-2 cells assessed as suppression of RGS10 protein level at 20 uM measured after 24 hrs by Western blot analysis. Type of assay: functional, cell-based. In short, it runs like this:
(§4)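 Parental BV-2 cells, IFNγ 10 ng/mL with compound 20 μM for 24 h or 48 h; lysates in Tris/NaCl/Triton/SDS buffer with protease inhibitors, equal protein on 12% SDS-PAGE, goat anti-RGS10 (1:1,000) with β-actin or GAPDH loading control, infrared secondary detection; four independent experiments in duplicate.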
A general note: In western blotting, separated proteins are transferred to a membrane and probed.

The test system of assay [8] is BV-2. Put plainly: Reversal of IFNgamma-induced inflammatory gene expression in mouse single close BV-2 cells assessed as reversal of COX-2 expression at 20 uM measured after 24 hrs by qRT-PCR analysis. Type of assay: functional, cell-based. In short, it runs like this:
as §1

Assay [9] has as its system BV-2. The assay is described as §2. Type of assay: functional. More on the design: concentration or dose not given beside the values. In short, it runs like this: as §3
Assay [10] deals with BV-2. Kind of assay: Reversal of IFNgamma-induced RGS10 silencing in mouse single close BV-2 cells assessed as increase in of RGS10 mRNA level measured after 24 hrs by qRT-PCR analysis. Type of assay: functional, cell-based. The conditions noted are these: dose 0.5-20 µM. In short, it runs like this: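 Parental BV-2 cells given IFNγ 10 ng/mL for 24 h with compound 0.5–20 μM; RGS10 mRNA by one-step qRT-PCR (100 ng RNA, 0.4 μM primers; RT 55 °C 10 min, 40 cycles 95 °C/60 °C), Cq values with melt curve.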

Assay [11] has as its system BV-2. Kind of assay: Reversal of IFNgamma-induced RGS10 silencing in mouse single close BV-2 cells assessed as suppression of RGS10 protein level at 20 uM measured after 48 hrs by Western blot analysis. Type of assay: functional, cell-based. The essentials:
as §4

By EC50 is commonly meant the concentration needed to bring the measured effect to its halfway point.

Calls of active or inactive are those of the source. No cut-off for these calls is given here.

Take `Cc1oc(-c2ccc(Cl)cc2)nc1CN1CCCC(C(=O)N2CCN(C(=O)c3ccco3)CC2)C1` (centres undefined): in the assay on BV-2 [1], the outcome was Active. In assay [2], the EC50 amounted to 78.8 µM. For the same compound, the values for the Activity in [3], in assay [5] and in assay [6] were 172.8%, 101.8% and 116.9%, respectively. For the same compound, the outcome in the assay with BV-2 [4] and in the assay on BV-2 [7] was inactive.

Regarding `Cc1cc(C)cc(Nc2nc(C)cc(=O)n2CC(=O)Nc2cccc(C#N)c2)c1`, the figures for the Activity in assay [3], in [5] and in assay [6] were 102.4%, 116.1% and 105.8%, respectively.

As for `COc1cccc(CNC(=O)c2ccc3c(Cl)c4c(nc3c2)CCCC4)c1`, the Activity in assay [3] is 141.3%; in assay [5] it was 104.6%; in assay [6], 97.4%.

Turning to `COCCOC1CCN(C(=O)Nc2ccc(C(=O)OC)cc2)CC1`, the Activity in assay [3] is reported as 106.7%; in [5] it was 101.2%; in assay [6] it was 121.7%.

On to `Cc1cc(C)c2c(=O)cc(CN(Cc3ccccc3)Cc3ccco3)[nH]c2c1`, for which the outcome with BV-2 [1] and in the assay on BV-2 [8] was Active. The EC50 in assay [2] came out at 13.8 µM. Besides, the Activity in assay [3] is recorded as 230.6%; in assay [5], 98.5%; in assay [6], 92.8%. The result in the assay with BV-2 [4] and in the assay with BV-2 [7] was inactive.

With `Cc1ccc(-n2c(=O)c3c(cc(C)n3C)n(CC(=O)Nc3ccc(Br)cc3F)c2=O)cc1`, the values for the Activity in [3] and in [5] were 90.1% and 156.8%, respectively. Besides, the result with BV-2 [9] was inactive.

Regarding `O=C(Nc1ccc(F)cc1)c1cc2n(n1)CC(c1ccc3c(c1)OCO3)OC2` (centres undefined), the Activity in [3] worked out at 123.2%; in assay [5] it was 113.8%; in [6], 105.3%.

Take `O=C(CN1C(=O)NC(c2ccc(Cl)cc2)C2=C1COC2=O)Nc1ccc(F)c(F)c1` (centres undefined): the result in the assay on BV-2 [1] was Active. Besides, the half-maximal effective concentration (EC50) in [2] is 23.5 µM. In addition, the values for the Activity in [3], in assay [5] and in assay [6] were 171.6%, 69.6% and 84.1%, respectively. Moreover, the outcome with BV-2 [4] and in the assay with BV-2 [7] was inactive.

Turning to `O=C(CN1C(=O)NC(c2ccc(Cl)cc2)C2=C1COC2=O)Nc1cc(F)cc(F)c1` (centres undefined), the outcome in the assay on BV-2 [1] was Active. In addition, the EC50 in assay [2] was 31.2 µM. In addition, the Activity is given as 186.7% in assay [3], 56.8% in [5] and 80.4% in [6]. The result with BV-2 [4] and in the assay with BV-2 [7] was inactive.

For the compound `CCc1cc(-c2csc(S(=O)(=O)Nc3ccc(C)cc3Br)c2)on1`, the outcome with BV-2 [1], in the assay with BV-2 [8] and with BV-2 [11] was Active. For the same compound, the concentration giving a half-maximal response (EC50) in assay [2] turned out to be 33.6 µM. Further, the Activity is 206.2% in assay [3], 76.8% in [5], “Dose-dependent-effect; Significant Reversal Achieved At > 5 Um” in the assay with BV-2 [10] and 104.1% in assay [6]. Moreover, the outcome with BV-2 [4] and with BV-2 [7] was inactive.

In the case of `CCOc1ccc(-c2nc(C3CC(=O)N(c4ccc(C)cc4)C3)no2)cc1` (centres undefined), the Activity is on record as 97.4% in [3], 85.6% in [5] and 104.7% in [6].

Regarding `Cc1cccc(-n2c(=O)c3c(cc(C)n3C)n(CC(=O)Nc3ccc(C(F)(F)F)cc3)c2=O)c1`, the Activity stood at 145.1% in assay [3], 95.9% in [5] and 113.8% in assay [6].

For `CC1=NS(=O)(=O)N(C)C=C1C(=O)OCc1nc(-c2cccc(F)c2)no1`, the Activity in assay [3] amounted to 94.3%; in assay [5], 78.9%; in assay [6] it was 90.3%.

On to `CCNc1ncnc2sc3c(c12)CCN(Cc1ccncc1)C3`, for which the Activity in assay [3] is 94%; in assay [5] it was 97.1%; in assay [6] it was 89.5%.

As for `COc1ccc(C2NC(=O)N(CC(=O)N3CCCCCC3)C3=C2C(=O)OC3)cc1` (centres undefined), the Activity in assay [3] came to 102.4%; in assay [5], 104.8%; in [6], 87.4%.

The values are drawn from ChEMBL document CHEMBL6078650, “A Phenotypic High-Throughput Screen Identifies Small Molecule Modulators of Endogenous RGS10 in BV-2 Cells” (J Med Chem, 2024).
